Several values for one entry are separate records, joined by “and”; a condition that tells them apart may be missing. Identical values can stand only once.
What was measured:
[1] = Solubility was determined; INS= less than 0.1; format: physicochemical
P388 [2] = assay: Compound was tested for antitumor activity in P-388 lymphocytic leukemia system at 200 mg/kg dose levels per injection; 0/6; format: functional, Mus musculus
Procedure, shortened: (§1)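 P-388 leukemia in animals, Q01D×09 schedule: dose given daily for 9 days, in mg/kg per injection. Read-outs are survivors on day 4 (live/total animals), body-weight difference test minus control (g), and % T/C (median lifetime of treated ÷ median lifetime of controls × 100). Some compounds were tested in independent runs at different times.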

P388 [3] = assay: (§2) Antitumor activity in P-388 lymphocytic leukemia system at 200 mg/kg dose levels per injection.; format: functional, Mus musculus; procedure, shortened: as §1
P388 [4] = assay: (§3) Antitumor activity in P-388 lymphocytic leukemia system at 100 mg/kg dose levels per injection.; format: functional, Mus musculus; procedure, shortened: as §1
P388 [5] = assay: as §3; format: functional, Mus musculus; remark: listed apart in the source
Procedure, shortened: (§4)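 P-388 leukemia in vivo, dosed Q01D×09 (one injection daily for 9 days, mg/kg per injection). Activity is %T/C, the median lifetime of treated animals divided by that of controls, ×100. Live animals on day 4 were counted against the total (survivors day 4). Repeat tests were done independently at different times.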

P388 [6] = assay: Antitumor activity in P-388 lymphocytic leukemia system at 25 mg/kg dose levels per injection.; format: functional, Mus musculus; procedure, shortened: as §1
P388 [7] = assay: (§5) Antitumor activity in P-388 lymphocytic leukemia system at 50 mg/kg dose levels per injection.; format: functional, Mus musculus; procedure, shortened: as §1
P388 [8] = assay: Compound was tested for antitumor activity in P-388 lymphocytic leukemia system at 200 mg/kg dose levels per injection.; format: functional, organism-based; design: dose 200 mg/kg; settings: Mus musculus; procedure, shortened: as §4
P388 [9] = assay: Antitumor activity in P-388 lymphocytic leukemia system at 25 mg/kg dose levels per injection; format: functional, Mus musculus; settings: 25 mg/kg; procedure, shortened: as §4
P388 [10] = assay: as §5; format: functional, Mus musculus; procedure, shortened: as §4; remark: listed apart in the source
P388 [11] = assay: Compound was tested for antitumor activity in P-388 lymphocytic leukemia system at 200 mg/kg dose levels per injection; format: functional, Mus musculus; procedure, shortened: as §4
P388 [12] = assay: Compound was tested for antitumor activity in P-388 lymphocytic leukemia system at 200 mg/kg dose levels per injection;6/6; format: functional, Mus musculus; procedure, shortened: as §1
P388 [13] = assay: Compound was tested for antitumor activity in P-388 lymphocytic leukemia system at 400 mg/kg dose levels per injection; 6/6; format: functional, Mus musculus; procedure, shortened: as §1
P388 [14] = assay: Antitumor activity in P-388 lymphocytic leukemia system and the difference in body weight calculated at 100 mg/kg dose levels per injection.; format: functional, Mus musculus
P388 [15] = assay: Antitumor activity in P-388 lymphocytic leukemia system and the difference in body weight was calculated at 200 mg/kg dose levels per injection.; format: functional, Mus musculus
P388 [16] = assay: Compound was tested for antitumor activity in P-388 lymphocytic leukemia system and the difference in body weight was calculated at 400 mg/kg dose levels per injection; format: functional, Mus musculus
P388 [17] = assay: Antitumor activity in P-388 lymphocytic leukemia system and the difference in body weight was calculated at 50 mg/kg dose levels per injection.; format: functional, Mus musculus
P388 [18] = assay: as §2; format: functional, Mus musculus; procedure, shortened: as §4; remark: listed apart in the source
P388 [19] = assay: Compound was tested for antitumor activity in P-388 lymphocytic leukemia system. at 400 mg/kg dose levels per injection; format: functional, Mus musculus; procedure, shortened: as §4
[20] = Solubility was determined; format: physicochemical
P388 [21] = assay: Compound was tested for antitumor activity in P-388 lymphocytic leukemia system at 200 mg/kg dose levels per injection; 5/6; format: functional, Mus musculus; procedure, shortened: as §1
P388 [22] = assay: Compound was tested for antitumor activity in P-388 lymphocytic leukemia system at 166.7 mg/kg dose levels per injection; 3/6; format: functional, Mus musculus; procedure, shortened: as §1
P388 [23] = assay: Compound was tested for antitumor activity in P-388 lymphocytic leukemia system at 30 mg/kg dose levels per injection; 6/6; format: functional, Mus musculus; procedure, shortened: as §1
P388 [24] = assay: Compound was tested for antitumor activity in P-388 lymphocytic leukemia system at 50 mg/kg dose levels per injection; 5/6; format: functional, Mus musculus; procedure, shortened: as §1
P388 [25] = assay: Compound was tested for antitumor activity in P-388 lymphocytic leukemia system at 60 mg/kg dose levels per injection; 6/6; format: functional, Mus musculus; procedure, shortened: as §1
P388 [26] = assay: Compound was tested for antitumor activity in P-388 lymphocytic leukemia system and the difference in body weight was calculated at 166.7 mg/kg dose levels per injection; format: functional, Mus musculus
P388 [27] = assay: Antitumor activity in P-388 lymphocytic leukemia system and the difference in body weight was calculated at 25 mg/kg dose levels per injection.; format: functional, Mus musculus
P388 [28] = assay: Compound was tested for antitumor activity in P-388 lymphocytic leukemia system and the difference in body weight was calculated at 30 mg/kg dose levels per injection; format: functional, Mus musculus
P388 [29] = assay: Compound was tested for antitumor activity in P-388 lymphocytic leukemia system at 25 mg/kg dose levels per injection; format: functional, Mus musculus; procedure, shortened: as §4
P388 [30] = assay: Compound was tested for antitumor activity in P-388 lymphocytic leukemia system at 30 mg/kg dose levels per injection; format: functional, Mus musculus; procedure, shortened: as §4
P388 [31] = assay: Compound was tested for antitumor activity in P-388 lymphocytic leukemia system at 60 mg/kg dose levels per injection; format: functional, Mus musculus; procedure, shortened: as §4
P388 [32] = assay: Compound was tested for antitumor activity in P-388 lymphocytic leukemia system and the difference in body weight was calculated at 60 mg/kg dose levels per injection; format: functional, Mus musculus
P388 [33] = assay: Compound was tested for antitumor activity in P-388 lymphocytic leukemia system. at 200 mg/kg dose levels per injection; Toxic; format: functional, organism-based; design: dose 200 mg/kg; settings: Mus musculus; procedure, shortened: as §4
P388 [34] = assay: Compound was tested for antitumor activity in P-388 lymphocytic leukemia system at 166.7 mg/kg dose levels per injection; Toxic; format: functional, organism-based; design: dose 166.7 mg/kg; settings: Mus musculus; procedure, shortened: as §4
P388 [35] = assay: Compound was tested for antitumor activity in P-388 lymphocytic leukemia system at 25 mg/kg dose levels per injection; 6/6; format: functional, Mus musculus; procedure, shortened: as §1

## CCOC(=O)N1C(=O)C2C3C=CC(C2C1=O)C1C2C(=O)N(C(=O)OCC)C(=O)C2C31 (stereo not given)
[1]
  Solubility: Insoluble
P388 [2]
  Survivors at day 4: 0
P388 [3]
  Survivors at day 4: 6
P388 [4]
  Survivors at day 4: 6
P388 [5]; 100 mg/kg
  T/C: 152% and 145%
  Weight difference: -4.6 g and -5.5 g
P388 [6]
  Survivors at day 4: 6
P388 [7]
  Survivors at day 4: 6
P388 [8]
  T/C: Toxic
P388 [9]
  T/C: 124% and 116%
P388 [10]; 50 mg/kg
  T/C: 135% and 121%
  Weight difference: -0.6 g and -0.8 g
P388 [11]
  Weight difference: -6.5 g

## COC1=CC2C3C(=O)NC(=O)C3C1C1C3C(=O)NC(=O)C3C21 (stereo not given)
[1]
  Solubility: Insoluble
P388 [3]
  Survivors at day 4: 6
P388 [12]
  Survivors at day 4: 6
P388 [4]
  Survivors at day 4: 6
P388 [5]
  T/C: 101%
P388 [13]
  Survivors at day 4: 6
P388 [7]
  Survivors at day 4: 6
P388 [14]
  Weight difference: -0.3 g
P388 [15]; 200 mg/kg
  Weight difference: -0.3 g and -0.4 g
P388 [16]
  Weight difference: -2 g
P388 [17]
  Weight difference: 0 g
P388 [18]; 200 mg/kg
  T/C: 101% and 90%
P388 [10]
  T/C: 99%
P388 [19]
  T/C: 98%

## O=C(O)C1C2C(=O)N(CO)C(=O)C2C(C(=O)O)C2C3C(=O)N(CO)C(=O)C3C12 (stereo not given)
P388 [3]
  Survivors at day 4: 6
P388 [4]
  Survivors at day 4: 6
P388 [5]; 100 mg/kg
  T/C: 120% and 107%
P388 [13]
  Survivors at day 4: 6
P388 [7]
  Survivors at day 4: 6
P388 [17]; 50 mg/kg
  Weight difference: -0.9 g and -1.2 g
P388 [18]; 200 mg/kg
  T/C: 114% and 120%
P388 [10]; 50 mg/kg
  T/C: 92% and 105%
P388 [19]; 400 mg/kg
  T/C: 129% and 131%

## CN1CCN(CN2C(=O)C3C4C=CC(C3C2=O)C2C3C(=O)N(CN5CCN(C)CC5)C(=O)C3C42)CC1 (stereo not given) [listing 1 of 2 here]
[20]
  Solubility: 1.5%
P388 [21]
  Survivors at day 4: 5
P388 [4]
  Survivors at day 4: 6
P388 [22]
  Survivors at day 4: 3
P388 [5]; 100 mg/kg
  T/C: 200% and 211%
P388 [6]
  Survivors at day 4: 6
P388 [23]
  Survivors at day 4: 6
P388 [24]
  Survivors at day 4: 5
P388 [25]
  Survivors at day 4: 6
P388 [14]; 100 mg/kg
  Weight difference: -3.7 g and -4.9 g
P388 [26]
  Weight difference: -5.1 g
P388 [15]
  Weight difference: -9 g
P388 [27]
  Weight difference: -0.6 g
P388 [28]
  Weight difference: -0.2 g
P388 [17]
  Weight difference: -1.3 g
P388 [29]
  T/C: 99%
P388 [30]
  T/C: 116%
P388 [10]
  T/C: 106%
P388 [31]
  T/C: 165%
P388 [32]
  Weight difference: -3.1 g

## CN1CCN(CN2C(=O)C3C4C=CC(C3C2=O)C2C3C(=O)N(CN5CCN(C)CC5)C(=O)C3C42)CC1 (stereo not given) [listing 2 of 2 here]
P388 [33]
  T/C: Toxic
P388 [34]
  T/C: Toxic

## O=C1C2C3C=CC(C2C(=O)N1CO)C1C(=O)N(CO)C(=O)C31 (stereo not given)
[20]
  Solubility: 0.5%
P388 [3]
  Survivors at day 4: 6
P388 [4]
  Survivors at day 4: 6
P388 [5]; 100 mg/kg
  T/C: 144% and 137%
P388 [6]
  Survivors at day 4: 6
P388 [7]
  Survivors at day 4: 6
P388 [14]; 100 mg/kg
  Weight difference: -3.9 g and -4 g
P388 [15]; 200 mg/kg
  Weight difference: -3.4 g and -4.1 g
P388 [17]; 50 mg/kg
  Weight difference: -2.5 g and -1.8 g
P388 [18]; 200 mg/kg
  T/C: 160% and 152%
P388 [9]
  T/C: 114% and 132%
P388 [10]; 50 mg/kg
  T/C: 127% and 140%

## CCOC(=O)N1C(=O)C2C3CCC(C2C1=O)C1C2C(=O)N(C(=O)OCC)C(=O)C2C31 (stereo not given)
[1]
  Solubility: Insoluble
P388 [21]
  Survivors at day 4: 5
P388 [3]
  Survivors at day 4: 6
P388 [4]
  Survivors at day 4: 6
P388 [5]; 100 mg/kg
  T/C: 157% and 142%
  Weight difference: -1.2 g and -2.2 g
P388 [7]
  Survivors at day 4: 6
P388 [35]
  Survivors at day 4: 6
P388 [18]
  T/C: 222%
P388 [8]
  T/C: Toxic
P388 [9]
  T/C: 111% and 104%
P388 [29]; 25 mg/kg
  Weight difference: -0.5 g and -0.7 g
P388 [10]; 50 mg/kg
  T/C: 127% and 115%
  Weight difference: -0.3 g and -0.4 g
P388 [11]; 200 mg/kg
  Weight difference: -4 g and -5.2 g

From ChEMBL document CHEMBL1123476, “Synthesis of congeners and prodrugs of the benzene maleimide photoadduct mitindomide as potential antitumor agents. 2” (J Med Chem, 1986)
